Screens as filed in PubChem.
eIF4H FP inh: inhibitors of RNA binding by human eIF4H | Q15056 | eIF4H fluorescence polarization binding assay | inhibition, % at 35 µM | hit rate 0.94% among 290,000 | AID 2012;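 note: calls also rest on retests at 20 µM and on dose response follow-up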
PABP FP inh: blocks human PABP binding to poly(A) RNA; fluorescence polarization; hit rate 1% among 290,000; calls only at 35 µM; P11940;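 note: calls also rest on retests at 20 µM and on dose response follow-up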
IMP-1 inh: blocks Pseudomonas aeruginosa IMP-1 metallo-beta-lactamase | purified IMP-1, nitrocefin hydrolysis, epi-absorbance fluorescence | inhibition, % at 5.6 µM | hit rate 0.45% among 290,000 | AID 1556;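 active = inhibition above the mean plus 3 SD of all compounds in the same screening run, cut at about 4.5% in these data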;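 note: 0% = IMP-1 with DMSO and 100% = DMSO wells lacking enzyme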
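System – purified recombinant IMP-1 beta-lactamase · Input – IMP-1 dispensed at 0.2 nM · Timing – 15 min preincubation plus 25 min reaction at 25 °C · Signal – Epi-absorbance fluorescence, 480 nm excitation, 530 nm emission · Measure – percent IMP-1 inhibition derived from blank-referenced optical density · Controls – Enzyme-plus-DMSO low control, enzyme-free DMSO high control · Replication – singlicate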
PABP1 MLLE inh: inhibitors of microRNA-mediated deadenylation, human PABP1 MLLE binding | P11940 | GST-MLLE / FITC-PAM2 fluorescence polarization | AID 588489 | hit rate 0.36% among 360,000 | inhibition, % at 20 µM; in the data active = inhibition above about 35%, passing the limit was not always enough;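 note: plate controls were DMSO wells with GST-MLLE for no effect and wells lacking GST-MLLE protein for full effect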
VIM-2 inhibitor: blocks Pseudomonas aeruginosa VIM-2 metallo-beta-lactamase; purified VIM-2, nitrocefin hydrolysis, epi-absorbance fluorescence; inhibition, % at 5.6 µM; hit rate 0.89% among 290,000; AID 1527;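 active = inhibition above the mean of all tested compounds plus 3 SD, cutoff set per screening run, cut at about 7.5% in these data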;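 note: red hydrolysis product quenches plate fluorescence so inhibitors raise well fluorescence; 0% = enzyme with DMSO and 100% = DMSO without enzyme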
* marks the source's active call; other numbers are inactive results; i = inactive; ? = inconclusive; . = no result given; + = active, no number. Hits are enriched below; roughly 2.2% of the tested compounds scored in any of these assays. Unless noted, the rule behind the calls is not given here.

SMILES | eIF4H FP inh | PABP FP inh | IMP-1 inh | PABP1 MLLE inh | VIM-2 inhibitor
CCN(c1c(C)n(C)n(-c2ccccc2)c1=O)S(C)(=O)=O | 6.6 | i | -3.8 | 52.0* | -2.3
COCC(=O)Nc1sc2c(c1C(=O)OC)CCC(C)C2 (stereo not drawn) | -6.8 | i | -2.6 | -0.3 | -3.5
Cc1ccc(-c2nn(-c3ccccc3)cc2C(=O)O)o1 | 101.9* | + | -2.4 | . | -2.5
Clc1cccc(-c2ccc(CNCc3ccccn3)o2)c1 | 11.2 | i | -6.3 | 10.5 | 11.3*
Cc1ccccc1NC(=O)c1c(C)[nH]c(=S)c(C#N)c1-c1ccc(Cl)cc1 | 2.1 | i | -3.4 | 5.2 | -4.7
CCOC(=O)C1CCCN(C(=O)c2ccc(-c3ccc([N+](=O)[O-])cc3)o2)C1 (stereo not drawn) | . | . | . | 40.8* | .
Fc1c(F)c(F)c(/C=N/NC(=S)Nc2cccnc2)c(F)c1F | -1.0 | i | -1.8 | 40.0* | 0.1
O=C(CSc1ccc(-c2ccco2)nn1)c1ccc(F)cc1 | 90.5 | + | -5.1 | 33.1 | -2.1
CC(=O)c1ccc(OC(C)c2nc3ccccc3s2)cc1 (stereo not drawn) | -2.2 | i | -3.3 | -10.7 | -2.6
Cc1cnc(C(=O)OCC(=O)N(C(C)C)C(C)C)cn1 | -6.6 | i | 5.4* | 7.5 | 0.3
CCOC(=O)c1cnc2c(OC)cccc2c1NCc1cccnc1 | 2.9 | i | -4.6 | -2.3 | 10.9*
S=c1[nH]nc(COc2ccc3c(c2)OCO3)n1-c1ccccc1 | -3.5 | i | -3.3 | -11.3 | -2.7
CCOC(=O)COc1nc(OC)nc(N2CCOCC2)n1 | -4.4 | i | -3.4 | -7.7 | -1.0
Cc1cccc(-n2c(-c3ccncc3)n[nH]c2=S)c1 | -6.3 | i | -0.1 | -15.2 | 2.7
CC(C)C(NC(=O)c1ccc(C(C)(C)C)cc1)C(=O)NC1=NCCS1 (stereo not drawn) | -8.6 | i | 0.3 | 15.6 | -5.5
CS(=O)(=O)N1CCCC(C(=O)Nc2ccc(F)c(F)c2)C1 (stereo not drawn) | . | . | . | -8.0 | .
Oc1[nH]c(=S)sc1C=C1N=c2ccccc2=N1 | -7.7 | i | -2.7 | -17.3 | -4.7
NS(=O)(=O)c1cccc(NC(=O)CSc2ccccn2)c1 | -3.4 | + | -2.9 | -1.5 | -0.1
[N-]=[N+]=NC1CC(CO)OC1n1ccc(=O)[nH]c1=O (stereo not drawn) | -0.1 | i | -3.6 | 7.7 | -1.6
COCCCNc1nc2ccccc2nc1NS(=O)(=O)c1cccc(Cl)c1 | 43.1 | i | -2.1 | 43.2* | -3.5
Cc1cc(C)c2c(c1)[C@@H]1C=CC[C@@H]1[C@H](c1ccc(S(=O)(=O)N3CCOCC3)cc1)N2 | 15.6 | i | 8.1* | 1.6 | -1.2
O=C(CSc1nc2ccsc2c(=O)n1CC1CCC(C(=O)O)CC1)c1ccc(Cl)cc1 (stereo not drawn) | 1.6 | i | 13.6* | 1.0 | -1.2
CC(Cc1ccccc1)NC(=O)CC(c1ccccc1)c1ccccc1O (stereo not drawn) | -4.1 | i | -1.1 | 0.2 | -1.1
Cn1c(=O)c2c(ncn2CC(=O)OCC(=O)Nc2cc(Cl)ccc2C#N)n(C)c1=O | . | . | . | -2.1 | .
Cc1nn(C)cc1-c1n[nH]c(=S)n1-c1ccc(Cl)cc1 | 3.3 | i | -3.4 | 1.3 | 9.2*
SMILES | eIF4H FP inh | PABP FP inh | IMP-1 inh | PABP1 MLLE inh | VIM-2 inhibitor
C=CCN=C(NC#N)SCC(=O)NC(C)(C)C | 3.9 | i | 5.4* | -5.4 | -2.5
O=c1[nH]c(SCc2ccccc2)nc2ccsc12 | 0.2 | i | -3.1 | 3.8 | -1.4
COc1ccc(C(=O)NCC(c2ccco2)N2CCc3ccccc32)c(OC)c1 (stereo not drawn) | . | . | . | 8.0 | .
O=C(O)CNC(=O)/C(=C/c1ccco1)NC(=O)/C=C/c1ccccc1 | 53.2* | + | -1.2 | -4.9 | -1.6
CC(C)c1ccc(CN(C(=O)c2cccs2)C2CCS(=O)(=O)C2)cc1 (stereo not drawn) | 3.7 | i | -2.2 | 1.7 | 0.1
CCCCc1cc(=O)oc2cc(OC(C)C(=O)NCCN3CCOCC3)ccc12 (stereo not drawn) | . | . | . | 11.3 | .
CCN1c2ccccc2N(C)C1(C)c1ccccc1 (stereo not drawn) | 83.8* | + | -2.2 | 24.0 | -0.8
COc1ccc(C(CNC(=O)CNC(=O)c2cccc(F)c2)N2CCOCC2)cc1 (stereo not drawn) | . | . | . | 2.8 | .
CN(C(=O)c1ccc2c(c1)OCO2)C1CCS(=O)(=O)C1 (stereo not drawn) | . | . | . | 9.6 | .
CCOC(=O)CSC1=C(C#N)C(c2ccccc2F)C(C(C)=O)=C(C)N1 (stereo not drawn) | 50.4* | ? | -4.7 | -41.7 | -3.0
CCCn1c(SCC(=O)N(CC)CC)nnc1-c1ccncc1 | -4.2 | i | 0.6 | 9.8 | 3.6
CCN(CC)S(=O)(=O)c1cc(NC(=O)c2cccc(N3C(=O)CCC3=O)c2)ccc1Cl | . | . | . | -15.4 | .
Cc1[nH]n(C2=NCCS2)c(=O)c1N=Nc1ccccc1 | 1.3 | i | -3.4 | 40.2* | -2.4
